High-throughput results: PubChem BioAssay, several laboratories
An excerpt weighted towards active compounds, which were near 7.2% of everything screened.
PLAP act – activates human placental alkaline phosphatase. activation fold at 20 µM. purified PLAP enzyme, luminescent substrate read-out; active compounds read high. 1.2% of 96,000 active. P05187; in the data active means activation fold above about 2
Target sequence (P05187 whole entry, looked up): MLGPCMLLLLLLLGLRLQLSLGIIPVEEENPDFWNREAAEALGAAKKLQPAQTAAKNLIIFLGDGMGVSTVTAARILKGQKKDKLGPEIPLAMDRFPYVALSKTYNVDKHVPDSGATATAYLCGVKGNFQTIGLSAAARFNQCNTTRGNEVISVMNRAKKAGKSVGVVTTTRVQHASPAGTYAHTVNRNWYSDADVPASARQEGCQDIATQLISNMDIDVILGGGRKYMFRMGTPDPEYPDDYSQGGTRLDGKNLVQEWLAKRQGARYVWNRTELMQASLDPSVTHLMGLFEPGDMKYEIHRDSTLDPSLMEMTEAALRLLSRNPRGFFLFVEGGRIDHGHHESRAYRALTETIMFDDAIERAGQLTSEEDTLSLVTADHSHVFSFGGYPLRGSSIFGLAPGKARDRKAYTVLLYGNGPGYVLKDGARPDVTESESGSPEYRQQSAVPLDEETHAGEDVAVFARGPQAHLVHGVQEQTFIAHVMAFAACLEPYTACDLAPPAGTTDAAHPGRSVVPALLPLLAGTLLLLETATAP
PostGolgi ctrl – yeast control strain growth, post-Golgi counter-screen | inhibition, % at 10 µM | 5% of 98,000 active | AID 738 | efflux-deficient yeast background strain, growth absorbance A615, 16 h
Ecoli WT expand – blocks growth of wild type E. coli BW25113 | OD600 absorbance | growth inhibition, % at 100 µM | 0.15% of 98,000 active | AID 710;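 active means growth inhibition above about 50% at one test dose, limit read from the data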;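 further: growth measured after 20 h incubation at 37 °C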
PostGolgi yeast – growth inhibition of a yeast mutant, post-Golgi transport screen | post-Golgi transport phenotypic cell assay | inhibition, % at 10 µM | 0.9% of 98,000 active;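 further: yeast cells grown in 1536-well plates; yeast grown about 18 h at 30C before absorbance read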
Ecoli tolC – growth inhibitors of E. coli BW25113 tolC mutant; AID 573; growth inhibition, % at 10 µM (by protocol); 2.2% of 65,000 active; OD615;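 active means growth inhibition at or above a cutoff equal to the mean over every tested compound plus 3 SD, cut at about 60% in these data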;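 further: growth measured after 20 h incubation at 37 °C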
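test system = E. coli BW25113 ΔtolC::kan bacteria | medium = LB with kanamycin 50 µg/mL | signal = OD at 615 nm | schedule = 37 °C, 20 h exposure | evaluation = % inhibition of E. coli growth | compound dosing = one dose of 10 µM final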
* = called active by the depositor; . = no result given. Unless noted, no stated cut-off is given here; in the data, active means inhibition above about 30%; inactive means the rest.

SMILES	PLAP act	PostGolgi ctrl	Ecoli WT expand	PostGolgi yeast	Ecoli tolC
Cc1ccc(S(=O)(=O)NC2=C(N3CCN(c4ccccc4F)CC3)C(=O)c3ccccc3C2=O)cc1	1.3	19	-19	-11	.
NC(=O)c1ccsc1NC(=O)c1ccc(S(=O)(=O)N2CCCCC2)cc1	0.8	51*	-8	-4	32
CCOC(=O)CN1C(=O)C(O)(CC(=O)c2cccc(OC)c2)c2ccccc21 (centres undefined)	1	4	1	1	-2
O=C(CN1CCN(S(=O)(=O)c2ccc(F)cc2)CC1)Nc1ccc(Cl)c(C(F)(F)F)c1	1	33*	1	0	64*
COc1ccc(CN(C(=O)CN2C(=O)C(C)Oc3ccccc32)C2CCCC2)c(OC)c1 (centres undefined)	1.6	13	-6	-5	67*
O=C(CSc1nc2ccccc2s1)Nn1cnnc1	1.2	-4	-6	18	13
Cc1nc(NCc2ccco2)c2c3c(sc2n1)CCC3	1.1	0	5	-1	25
COCCn1c(-c2ccccc2F)n[nH]c1=S	1	-5	15	9	-13
OCc1cn(-c2ccccc2)nc1-c1ccc2c(c1)OCCO2	0.7	13	1	-7	25
Cc1ccccc1N(C(=O)Cn1nnc(-c2cccs2)n1)C(C(=O)NCCC(C)C)c1ccco1 (centres undefined)	1.2	14	-1	4	.
COc1ccc(S(=O)(=O)Nc2ccccc2SC)cc1C	1.2	36*	0	1	20
CCc1cc2cccc(C)c2nc1SCC(=O)N1CCN(C(=O)c2ccco2)CC1	1.2	36*	0	-4	29
Cc1cc(NC(=O)CN2CCC(n3nnc4cc(C(F)(F)F)ccc43)CC2)no1	1.1	15	-8	-8	-4
CCCn1c(NC(=O)c2cccc(S(=O)(=O)N3CCCC3)c2)nc2ccccc21	1.5	36*	-10	-8	53
Cc1ccc(-c2nc3ccc(NS(=O)(=O)c4ccccc4)cc3[nH]2)o1	1.5	6	-5	-3	.
O=C(NC(CSCc1ccccc1)C(=O)N/N=C/c1ccc(O)cc1O)c1ccc([N+](=O)[O-])cc1 (centres undefined)	2.7*	0	12	7	.
CCc1nnc(NC(=O)c2cccc(C(=O)Nc3nnc(CC)s3)n2)s1	.	.	.	.	94*
COc1ccc(-c2cn3c(C)c(C(=O)N4CCN(c5ccc(F)cc5)CC4)sc3n2)cc1	0.9	8	-7	5	1
COC(=O)c1c(-c2cccc3ccccc23)csc1NC(=O)Cc1ccc(OC)c(OC)c1	1.6	20	-16	3	.
O=C(Nc1ccc(N=Nc2ccccc2)cc1)c1ccc(Cl)cc1Cl	0.9	1	-12	18	.
COc1cc(C(=O)N2CCC(c3nc(-c4cccnc4)no3)CC2)cc(OC)c1OC	1.3	6	2	-7	-18
CCC(CC)NC(=O)COC(=O)c1ccc(NS(=O)(=O)c2ccc3c(c2)OCCO3)cc1	1.9	0	3	2	.
CC1=NOC(=O)/C1=C\c1ccc(-c2ccc(Cl)cc2Cl)o1	0.9	35*	10	60*	.
CCOC(=O)CCSc1nc2c(c(C(F)(F)F)c1C#N)CCC2	1.5	11	0	-5	66*
COc1ccc(Nc2nc(N)nc(CSc3nnc(N)s3)n2)cc1	1	-4	8	32*	.
SMILES	PLAP act	PostGolgi ctrl	Ecoli WT expand	PostGolgi yeast	Ecoli tolC
CCOC(=O)C1=C(N)n2c(s/c(=C\c3cccs3)c2=O)=C(C(=O)OCC)C1c1cccs1 (centres undefined)	1.1	5	-15	15	-12
c1ccc(N2CCN(c3ccccc3)C2c2cccnc2)cc1	.	20	6	11	.
CCN(CC)C(=O)C1CCN(S(=O)(=O)c2ccc(C3CNC(=O)C3)cc2)CC1 (centres undefined)	1.1	17	-3	0	-30
COc1ccccc1NC(=O)CN1CCN(CC(=O)Nc2ccc(OCc3ccccc3)cc2)CC1	1.2	51*	-12	-3	53
CCCn1nnc(NC(=O)c2cc(Br)cc(Br)c2OC)n1	1.3	7	-1	-9	14
CCCn1c(=S)[nH]c2cc(C(=O)N3CCc4ccccc43)ccc2c1=O	1.1	103*	-4	-2	.
CC1CC(C)CN(C(=O)c2cc(-c3ccccn3)nc3ccccc23)C1 (centres undefined)	1.1	10	1	-6	.
CCCCC(=O)Nc1ccc(C(=O)N2CCC(C(=O)OCC)CC2)cc1	1.3	4	-10	-6	.
CC1Cc2ccccc2N1C(=O)Cn1nnc(-c2ccccc2NC(=O)C2CCC2)n1 (centres undefined)	.	32*	-26	4	12
COC(=O)c1ccc(NC(=O)CN(C2CCCCC2)S(C)(=O)=O)cc1	2*	5	6	-23	10
CC1CCN(CC(O)COC2CCC(C(C)(C)C)CC2)CC1 (centres undefined)	1.6	98*	18	97*	35
Cc1ccc(-c2noc(CSc3nnc(Cc4ccccc4)n3-c3ccc(Cl)cc3)n2)cc1	1.6	37*	-35	-6	.
CC1CN(Cc2nc3c(c(=O)n(C)c(=O)n3C)n2Cc2ccc(Cl)cc2)CC(C)O1 (centres undefined)	.	.	.	.	-1
Cc1cccc(Cn2c(=O)c3c(nc4n3CCCN4Cc3ccccc3)n(C)c2=O)c1	1.3	42*	-4	-6	74*
O=C(c1ccco1)N1CCN(c2ncnc3c2[nH]c2ccccc23)CC1	1	3	1	43*	6
O=C(CN1C(=O)C2C3C=CC(C3)C2C1=O)Nc1nc(SCc2ccc(Cl)cc2)n[nH]1 (centres undefined)	2.3*	8	11	4	20
O=C(O)c1cccc(NC(=S)NC(=O)C(c2ccccc2)c2ccccc2)c1	1.2	11	-2	24	.
CCOC(=O)c1ccccc1NS(=O)(=O)c1ccc(C)cc1	1	20	-2	-10	.
O=c1[nH]c2c(s1)C(c1ccco1)C1C3CCC(C3)C1S2 (centres undefined)	1.1	15	2	-35	15
O=C(Cc1ncn[nH]1)NCCc1ccccc1	2.4*	-6	6	0	-7
COc1ccc(Cl)cc1NC(=O)C(C)Sc1n[nH]c(N)n1 (centres undefined)	1.8	-1	9	-2	.
CCOc1ccc(C(=O)N/N=C/c2ccc(-c3ccc(S(=O)(=O)Nc4ncccn4)cc3)o2)cc1	2.1*	10	-7	0	.
CC(=O)NCC(=O)N(C)C(C(=O)Nc1ccc(C(C)C)cc1)c1ccccc1 (centres undefined)	1.4	-10	-4	0	.
N#Cc1nc(COc2ccc(Cl)cc2)oc1N1CCCCCC1	0.9	45*	-1	-2	66*
NC(=O)c1ccc(NC(=O)c2ccc(CN3CCOCC3)cc2)cc1	0.9	10	-3	-3	.
CC1=C(C(=O)Nc2ccccc2)C(c2ccco2)NC(=S)N1 (centres undefined)	1	4	-10	-4	.
COc1ccccc1-c1nnc(SC/C(O)=C(\C#N)c2nc3ccccc3[nH]2)n1C1CCCCC1	.	.	.	.	71*
